Data set [1] can be described thus: folding enthalpy; higher = less favourable; fluorescence melt of hairpins on a sequencing array, two-state fit. The conditions noted are these: sodium 0.088 M. A digest of the protocol:
(§1)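 Folding enthalpy and melting temperature come from bootstrapped two-state fits to Cy3 fluorescence of library hairpins carrying annealed Cy3 and quencher oligos on a sequenced MiSeq flow cell. Imaging was done in 50 mM Na-HEPES pH 8.0, 25 mM NaCl, stepping by 2.5 °C up to 60 °C, and signals were normalised to pre-quench Cy3 and to control constructs. Results of four replicates were combined by inverse variance, and fitted temperatures were raised by 9.35 °C to match UV melts.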

Data set [2] can be described thus: melting temperature; fluorescence melt of hairpins on a sequencing array, two-state fit, raised by 9.35 °C to match UV melts. The conditions noted are these: sodium 0.088 M. A digest of the protocol:
as §1

In the case of GGGAACGAAAGTTAGCCC ((((((....)))..))), the folding enthalpy in data set [1] is -17.2 kcal/mol. Further, in data set [2], the Tm turned out to be 33.1 °C.
For GGGAACGAAAGTTATCCC ((((((....)))..))), the folding enthalpy in data set [1] is -23.3 kcal/mol. Moreover, the Tm in data set [2] worked out at 36.6 °C.
For the sequence GGGAACGAAAGTTCGCCC ((((((....)))..))), in data set [1], the folding enthalpy is -14.8 kcal/mol. Also, in data set [2], the Tm came to 46.4 °C.
In the same order, the values of GGGAAGAAATTCCC (((((....))))) are -19.9 kcal/mol and 44.6 °C.
In the same order, the values of GGGAAGCGAAAGCTCCCC (((.(((....))).))) are -21.7 kcal/mol and 61.5 °C.
In the same order, the values of GGGAAGGGAAACCTCCCC (((.(((....))).))) are -21.6 kcal/mol and 45.2 °C.
Consider GGGAAGGGAAACCTTTCC ((.((((....)))).)), for which the folding enthalpy in data set [1] was -24.4 kcal/mol. In addition, in data set [2], the Tm came out at 45.7 °C.
In the same order, the values of GGGAATCGAAAGATACCC (((.(((....))).))) are -30.1 kcal/mol and 49.6 °C.
In the same order, the values of GGGAATCGAAAGATCCC (((.(((....)))))) are -24.6 kcal/mol and 49.7 °C.
For GGGAATGAAAATTCCC ((((((....)))))), the folding enthalpy in data set [1] was -40.6 kcal/mol. Further, the Tm in data set [2] was found to be 56 °C.
In the same order, the values of GGGACAGGAAACTGTCTC (.(((((....))))).) are -28.1 kcal/mol and 51.1 °C.
The matching figures for GGGACAGGAAACTGTTCC ((.((((....)))).)): -36.8 kcal/mol and 51.4 °C.
The matching figures for GGGACCACGAAAGTGCCC (((..(((....)))))): -15.7 kcal/mol and 40 °C.
With GGGACCGAAAGGTAACCC ((((((....)))..))), the folding enthalpy in data set [1] was -18.9 kcal/mol. Also, the Tm in data set [2] was found to be 46.1 °C.
In the same order, the values of GGGACCGAAAGGTTGCCC ((((((....)))..))) are -14.5 kcal/mol and 37.6 °C.
With GGGACCGCGAAAGCGCCC (((..(((....)))))), in data set [1], the folding enthalpy was -12.5 kcal/mol. In addition, in data set [2], the Tm is 39.2 °C.
In the same order, the values of GGGACCGGAAACGACCCC (((..((....))..))) are -25.2 kcal/mol and 35.5 °C.
The matching figures for GGGACGGGAAACCGTTCC ((.((((....)))).)): -35.2 kcal/mol and 57.2 °C.
Regarding GGGACGTCGAAAGACCCC (((..(((....)))))), in data set [1], the folding enthalpy is -18.4 kcal/mol. Further, in data set [2], the Tm is 41 °C.
In the same order, the values of GGGACTGGAAACAGTCTC (.(((((....))))).) are -20.6 kcal/mol and 51.7 °C.
The matching figures for GGGAGAACGAAAGTTCCC (((..(((....)))))): -17.1 kcal/mol and 47.7 °C.
The matching figures for GGGAGACCGAAAGGTCCC (((..(((....)))))): -12.8 kcal/mol and 53.2 °C.
As for GGGAGAGGAAACCCTCCC (((((.(....).))))), the folding enthalpy in data set [1] is -28.6 kcal/mol. Further, the Tm in data set [2] came to 47.6 °C.
GGGAGAGGAAACTCCCCC (((.(((....))).))): the folding enthalpy in data set [1] was -17.8 kcal/mol. Moreover, the Tm in data set [2] came to 49.4 °C.
As for GGGAGAGGAAACTCTCTC (.(((((....))))).), the folding enthalpy in data set [1] is -21.4 kcal/mol. In addition, the Tm in data set [2] is 46.2 °C.
In the same order, the values of GGGAGCCGAAAGGCACCC (((.(((....))).))) are -29.5 kcal/mol and 67.1 °C.
GGGAGCGAAAGCTGCCCC ((((((....)))..))): in data set [1], the folding enthalpy was -12.6 kcal/mol. Besides, the Tm in data set [2] was 58.1 °C.
The matching figures for GGGAGGCGAAAGCCACCC (((.(((....))).))): -25.1 kcal/mol and 65.6 °C.
In the same order, the values of GGGAGGGAAACCTCCC ((((((....)))))) are -32 kcal/mol and 65.8 °C.
Turning to GGGAGGGGAAACCCTTCC ((.((((....)))).)), the folding enthalpy in data set [1] was -32.4 kcal/mol. Besides, the Tm in data set [2] was found to be 51.6 °C.
Regarding GGGAGGTCGAAAGACCCC (((..(((....)))))), in data set [1], the folding enthalpy was -14.4 kcal/mol. The Tm in data set [2] is 54.5 °C.
In the same order, the values of GGGAGTCGAAAGACACCC (((.(((....))).))) are -30 kcal/mol and 56.9 °C.
As for GGGAGTGCGAAAGCACCC (((..(((....)))))), the folding enthalpy in data set [1] is -11.6 kcal/mol. For the same sequence, in data set [2], the Tm stood at 55.2 °C.
In the same order, the values of GGGAGTGGAAACATTCCC ((((.((....)).)))) are -33.5 kcal/mol and 48.2 °C.
With GGGATAACGAAAGTTCCC (((..(((....)))))), in data set [1], the folding enthalpy is -26.7 kcal/mol. Also, in data set [2], the Tm came out at 42.4 °C.
The matching figures for GGGATACGAAAGTACCCC (((.(((....))).))): -37.4 kcal/mol and 50.8 °C.
The matching figures for GGGATACGAAAGTAGCCC (((.(((....))).))): -43.9 kcal/mol and 63.1 °C.
For GGGATAGGAAACTACCCC (((.(((....))).))), the folding enthalpy in data set [1] was -23 kcal/mol. Also, the Tm in data set [2] came out at 38.7 °C.
In the same order, the values of GGGATAGGAAACTGTTCC ((.(.((....)).).)) are -16.5 kcal/mol and 28.6 °C.
The matching figures for GGGATCGAAAGATCCCCC ((((((....)))..))): -10.2 kcal/mol and 68.2 °C.
In the same order, the values of GGGATCGAAAGATCGCCC ((((((....)))..))) are -15.3 kcal/mol and 47.2 °C.
As to GGGATCGAAAGATCTCCC ((((((....)))..))), in data set [1], the folding enthalpy was -14.1 kcal/mol. Moreover, in data set [2], the Tm is 47.2 °C.
The matching figures for GGGATCGAAAGATTGCCC ((((((....)))..))): -14.6 kcal/mol and 32.6 °C.
In the case of GGGATCGAAAGATTTCCC ((((((....)))..))), the folding enthalpy in data set [1] was -19 kcal/mol. In addition, the Tm in data set [2] was 32.3 °C.
The matching figures for GGGATGCGAAAGCACCC (((.(((....)))))): -21.4 kcal/mol and 60 °C.
In the same order, the values of GGGATGGGAAACCGTTCC ((.(.((....)).).)) are -27 kcal/mol and 39.1 °C.
In the same order, the values of GGGATGGGAAACTATCCC (((((.(....).))))) are -30.5 kcal/mol and 49.8 °C.
Regarding GGGATTCGAAAGAACCC (((.(((....)))))), in data set [1], the folding enthalpy is -25.5 kcal/mol. In addition, the Tm in data set [2] stood at 47.1 °C.
In the same order, the values of GGGCAATCGAAAGATCCC (((..(((....)))))) are -21.5 kcal/mol and 34 °C.
In the same order, the values of GGGCACCCGAAAGGGCCC (((..(((....)))))) are -36.7 kcal/mol and 58 °C.
The matching figures for GGGCACGAAAGTGGGCCC ((((((....)))..))): -31.8 kcal/mol and 58.4 °C.
Regarding GGGCACGAAAGTGTTCCC ((((((....)))..))), the folding enthalpy in data set [1] was -17.7 kcal/mol. For the same sequence, the Tm in data set [2] is 46.1 °C.
The matching figures for GGGCACGCGAAAGCGCCC (((..(((....)))))): -16.2 kcal/mol and 58.7 °C.
The matching figures for GGGCACGGAAACATGCCC (((((.(....).))))): -37.6 kcal/mol and 51.5 °C.
The matching figures for GGGCACGGAAACGCGCCC ((((.((....)).)))): -44 kcal/mol and 64.3 °C.
Turning to GGGCAGGGAAACCTGCTC (.(((((....))))).), the folding enthalpy in data set [1] is -20 kcal/mol. Besides, in data set [2], the Tm is 59.6 °C.
The matching figures for GGGCAGGGAAACCTGTCC ((.((((....)))).)): -43.9 kcal/mol and 57.1 °C.
With GGGCATACGAAAGTACCC (((..(((....)))))), in data set [1], the folding enthalpy is -19.6 kcal/mol. In data set [2], the Tm worked out at 34.7 °C.
The matching figures for GGGCATGGAAACGTGCTC (.(((.(....).))).): -20.8 kcal/mol and 45 °C.
In the same order, the values of GGGCCACGAAAGTGTCCC (((.(((....))).))) are -45.3 kcal/mol and 57.3 °C.
GGGCCAGCGAAAGCTCCC (((..(((....)))))): the folding enthalpy in data set [1] was -14.5 kcal/mol. Besides, the Tm in data set [2] came to 40.3 °C.
Regarding GGGCCAGGAAACTGGCTC (.(((((....))))).), the folding enthalpy in data set [1] is -16.1 kcal/mol. In data set [2], the Tm was 61 °C.
The matching figures for GGGCCATCGAAAGATCCC (((..(((....)))))): -16.4 kcal/mol and 31.6 °C.
The matching figures for GGGCCCGAAAGGGAACCC ((((((....)))..))): -15.6 kcal/mol and 57.5 °C.
In the same order, the values of GGGCCCGAAAGGGCTCCC ((((((....)))..))) are -9.89 kcal/mol and 59.7 °C.
Regarding GGGCCCGAAAGGGGTCCC ((((((....)))..))), the folding enthalpy in data set [1] is -14.5 kcal/mol. The Tm in data set [2] worked out at 66.2 °C.
The matching figures for GGGCCCGAAAGGGTTCCC ((((((....)))..))): -15.2 kcal/mol and 51.5 °C.
In the same order, the values of GGGCCCGGAAACAGGCCC (((((.(....).))))) are -34.2 kcal/mol and 59.1 °C.
The matching figures for GGGCCCTCGAAAGAGCCC (((..(((....)))))): -23 kcal/mol and 48.1 °C.
For GGGCCGCGAAAGCGACCC (((.(((....))).))), the folding enthalpy in data set [1] is -29.7 kcal/mol. In addition, the Tm in data set [2] is 68.8 °C.
As to GGGCCGGGAAACCAGCCC ((((.((....)).)))), in data set [1], the folding enthalpy was -49.3 kcal/mol. The Tm in data set [2] is 54.3 °C.
In the same order, the values of GGGCCGGGAAACCGGCTC (.(((((....))))).) are -15.4 kcal/mol and 66.8 °C.
In the same order, the values of GGGCCGTCGAAAGACCCC (((..(((....)))))) are -16.6 kcal/mol and 44.4 °C.

(Values after the array DNA melting data of Ke et al. (doi:10.1101/2024.01.08.574731).)
